In experiment [1] the test system is SEM cells. Put plainly: Proliferation, viable cell count by trypan blue exclusion. It is filed as cell-based, human. As to conditions: 72 h. In short, it runs like this: (§1)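 Human B-ALL (SEM, RS4;11) and T-ALL (Jurkat, CEM) lines were grown with 10% heat-inactivated FBS and penicillin/streptomycin at 37°C, 5% CO2. Cells took test compound at 0.1–5.0 μM (methods: 0.5–5.0 μM) or DMSO for up to 72 h. Viable cells were counted by trypan blue exclusion and expressed relative to control (100%). IC50 came from three separate experiments, each in triplicate.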

Experiment [2] deals with RS4;11 cells. Described as above. It is filed as cell-based, human. In short, it runs like this:
as §1

For experiment [3], the system named is SEM cells. Put plainly: Apoptosis, Annexin V FITC / propidium iodide flow cytometry. It is filed as cell-based, human. Particulars: 5 μM, 72 h, DMSO 7.4%. On the technique in general: Flow cytometry measures light scatter and fluorescence of single cells or particles in a stream.
Experiment [4] concerns RS4;11 cells. Described as above. As to conditions: RS4;11, 5 μM, 72 h; DMSO 11.7%. It is filed as cell-based, human.
Experiment [5] concerns CEM cells. The experiment is described as above. Particulars: 5 μM, 72 h, DMSO 7.3%. It is filed as cell-based, human.
Experiment [6] concerns RS4;11 cells. Put plainly: Cell morphology, May Grünwald Giemsa staining. It is filed as cell-based, human. Particulars: 48 h.
Experiment [7] has as its system pSTAT3. Put plainly: Western blot, SEM cells. It is filed as cell-based, human. As to conditions: 2.5 μM or 5.0 μM, 48 h. In short, it runs like this:
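SEM or RS4;11 cells took DMSO, 2.5 or 5.0 μM test compound for 48 h. Cells (1–5×10^6) were lysed in RIPA buffer with sonication, run on SDS gels, blotted to PVDF and imaged by near-infrared fluorescence. Bands were normalised to GAPDH, and the phospho/total protein ratio was set relative to DMSO control (=1).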
(A western blot detects proteins with antibodies after separation by electrophoresis.)

In experiment [8] the target is Abl (Homo sapiens, UniProt P00519). Put plainly: Kinase activity screening. It is filed as biochemical. As to conditions: FX-9 at 2.5 μM, ATP at Km (45 μM). In short, it runs like this:
(§2)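 Radiometric substrate-phosphorylation screen covering a panel of 58 human kinases run by a contract service. […] Activity is given as a percentage of mean activity in positive control samples (100%). Values <30% were scored strong hits, 30–70% partial hits and >70% no hit.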

Experiment [9] deals with ALK (Homo sapiens, UniProt Q9UM73). Put plainly: Kinase activity screening. It is filed as biochemical. Particulars: FX-9 at 2.5 μM, ATP at Km (200 μM). The procedure, abridged: as §2
For experiment [10], the target named is CHK1 (Homo sapiens, UniProt O14757). Description: Kinase activity screening. Particulars: FX-9 at 2.5 μM, ATP at Km (90 μM). It is filed as biochemical. The procedure, abridged:
as §2

Experiment [11] addresses DRAK1 (Homo sapiens, UniProt Q9UEE5). Put plainly: Kinase activity screening. It is filed as biochemical. Particulars: FX-9 at 2.5 μM, ATP at Km (10 μM). In short, it runs like this: as §2
The target of experiment [12] is Fyn (Homo sapiens, UniProt P06241). Description: Kinase activity screening. It is filed as biochemical. Particulars: FX-9 at 2.5 μM, ATP at Km (70 μM). The procedure, abridged:
as §2

For experiment [13], the target named is Lyn (Homo sapiens, UniProt P07948). Put plainly: Kinase activity screening. As to conditions: FX-9 at 2.5 μM, ATP at Km (70 μM). It is filed as biochemical. In short, it runs like this:
as §2

Experiment [14] deals with MST1 (Homo sapiens, UniProt Q13043). Put plainly: Kinase activity screening. It is filed as biochemical. Particulars: FX-9 at 2.5 μM, ATP at Km (90 μM). The procedure, abridged: as §2
Experiment [15] deals with NEK2 (Homo sapiens, UniProt P51955). Put plainly: Kinase activity screening. As to conditions: FX-9 at 2.5 μM, ATP at Km (120 μM). It is filed as biochemical. The procedure, abridged:
as §2

Experiment [16] concerns the target PAK2 (Homo sapiens, UniProt Q13177). Description: Kinase activity screening. It is filed as biochemical. Particulars: FX-9 at 2.5 μM, ATP at Km (90 μM). In short, it runs like this:
as §2

The target of experiment [17] is PKA (Homo sapiens, UniProt P17612). Description: Kinase activity screening. It is filed as biochemical. Particulars: FX-9 at 2.5 μM, ATP at Km (10 μM). The procedure, abridged:
as §2

Experiment [18] has as its target PKCα (Homo sapiens, UniProt P17252). Description: Kinase activity screening. It is filed as biochemical. As to conditions: FX-9 at 2.5 μM, ATP at Km (45 μM). The procedure, abridged: as §2
Experiment [19] addresses PRAK (Homo sapiens, UniProt Q8IW41). Put plainly: Kinase activity screening. It is filed as biochemical. As to conditions: FX-9 at 2.5 μM, ATP at Km (15 μM). The procedure, abridged: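 Radiometric kinase-panel screen of 58 human kinases, measuring substrate phosphorylation. […] Activity is given as % of the mean positive-control kinase activity (100%). Below 30% counts as a strong hit, 30–70% as a partial hit, and above 70% as no hit.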

For experiment [20], the target named is PI3 Kinase (p120g) (Homo sapiens, UniProt P48736). Put plainly: Kinase activity screening. It is filed as biochemical. As to conditions: FX-9 at 2.5 μM, ATP at Km (100 μM). In short, it runs like this: as §2
Experiment [21] concerns the target PI3 Kinase (p110d/p85a) (Homo sapiens, UniProt O00329). Description: Kinase activity screening. It is filed as biochemical. As to conditions: FX-9 at 2.5 μM, ATP at Km (200 μM). In short, it runs like this:
as §2

Chain of PAK2 (Q13177 whole entry): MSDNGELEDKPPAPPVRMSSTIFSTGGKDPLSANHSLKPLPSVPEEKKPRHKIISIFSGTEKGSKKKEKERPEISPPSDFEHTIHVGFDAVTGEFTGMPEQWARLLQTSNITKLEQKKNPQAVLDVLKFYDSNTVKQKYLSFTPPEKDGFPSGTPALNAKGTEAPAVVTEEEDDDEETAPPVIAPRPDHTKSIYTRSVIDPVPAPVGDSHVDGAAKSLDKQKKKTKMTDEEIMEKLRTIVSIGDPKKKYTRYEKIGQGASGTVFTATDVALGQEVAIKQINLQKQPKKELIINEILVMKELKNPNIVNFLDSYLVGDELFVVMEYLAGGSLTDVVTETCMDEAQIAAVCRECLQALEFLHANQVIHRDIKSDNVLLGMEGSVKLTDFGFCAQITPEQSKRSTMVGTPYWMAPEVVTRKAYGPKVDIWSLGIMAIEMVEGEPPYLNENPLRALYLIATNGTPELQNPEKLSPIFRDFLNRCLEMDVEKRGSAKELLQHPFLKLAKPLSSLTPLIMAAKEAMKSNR
Chain of PRAK (Q8IW41 whole entry): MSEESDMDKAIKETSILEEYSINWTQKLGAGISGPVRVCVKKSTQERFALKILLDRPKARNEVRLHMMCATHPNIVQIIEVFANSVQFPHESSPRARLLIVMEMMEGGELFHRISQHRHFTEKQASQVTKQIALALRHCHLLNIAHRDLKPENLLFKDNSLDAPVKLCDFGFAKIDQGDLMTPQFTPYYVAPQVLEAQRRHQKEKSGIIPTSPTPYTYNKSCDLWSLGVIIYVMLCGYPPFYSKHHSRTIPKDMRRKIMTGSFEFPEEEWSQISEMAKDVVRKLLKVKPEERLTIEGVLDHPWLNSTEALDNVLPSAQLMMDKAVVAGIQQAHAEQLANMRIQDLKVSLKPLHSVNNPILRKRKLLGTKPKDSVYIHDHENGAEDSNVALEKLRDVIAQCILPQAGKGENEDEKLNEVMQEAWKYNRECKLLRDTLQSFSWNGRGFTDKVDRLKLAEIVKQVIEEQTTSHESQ
Chain of NEK2 (P51955 whole entry): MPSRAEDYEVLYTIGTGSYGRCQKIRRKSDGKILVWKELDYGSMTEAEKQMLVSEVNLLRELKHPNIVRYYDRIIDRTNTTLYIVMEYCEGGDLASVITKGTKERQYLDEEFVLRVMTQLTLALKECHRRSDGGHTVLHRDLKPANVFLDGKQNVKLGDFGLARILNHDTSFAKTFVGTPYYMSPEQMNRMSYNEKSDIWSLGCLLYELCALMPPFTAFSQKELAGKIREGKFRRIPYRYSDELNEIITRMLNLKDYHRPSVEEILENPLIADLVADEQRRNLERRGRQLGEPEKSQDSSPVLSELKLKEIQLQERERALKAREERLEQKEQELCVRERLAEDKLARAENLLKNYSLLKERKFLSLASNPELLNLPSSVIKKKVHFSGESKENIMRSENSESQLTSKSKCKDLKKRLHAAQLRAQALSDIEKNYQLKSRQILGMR
Chain of Lyn (P07948 whole entry): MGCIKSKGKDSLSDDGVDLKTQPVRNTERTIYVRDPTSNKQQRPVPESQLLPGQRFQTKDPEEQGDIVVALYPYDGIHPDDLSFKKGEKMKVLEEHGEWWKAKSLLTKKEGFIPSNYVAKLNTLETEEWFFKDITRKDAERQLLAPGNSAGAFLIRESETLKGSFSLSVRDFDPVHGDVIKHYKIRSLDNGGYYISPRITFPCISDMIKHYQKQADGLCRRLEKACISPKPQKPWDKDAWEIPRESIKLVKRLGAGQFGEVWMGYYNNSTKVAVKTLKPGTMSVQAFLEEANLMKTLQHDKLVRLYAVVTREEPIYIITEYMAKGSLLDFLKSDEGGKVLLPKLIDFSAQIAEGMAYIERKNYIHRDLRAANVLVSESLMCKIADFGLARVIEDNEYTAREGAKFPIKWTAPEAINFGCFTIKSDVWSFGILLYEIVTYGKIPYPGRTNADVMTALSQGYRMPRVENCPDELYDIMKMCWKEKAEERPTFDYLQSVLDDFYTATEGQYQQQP
Chain of ALK (Q9UM73 19-1620): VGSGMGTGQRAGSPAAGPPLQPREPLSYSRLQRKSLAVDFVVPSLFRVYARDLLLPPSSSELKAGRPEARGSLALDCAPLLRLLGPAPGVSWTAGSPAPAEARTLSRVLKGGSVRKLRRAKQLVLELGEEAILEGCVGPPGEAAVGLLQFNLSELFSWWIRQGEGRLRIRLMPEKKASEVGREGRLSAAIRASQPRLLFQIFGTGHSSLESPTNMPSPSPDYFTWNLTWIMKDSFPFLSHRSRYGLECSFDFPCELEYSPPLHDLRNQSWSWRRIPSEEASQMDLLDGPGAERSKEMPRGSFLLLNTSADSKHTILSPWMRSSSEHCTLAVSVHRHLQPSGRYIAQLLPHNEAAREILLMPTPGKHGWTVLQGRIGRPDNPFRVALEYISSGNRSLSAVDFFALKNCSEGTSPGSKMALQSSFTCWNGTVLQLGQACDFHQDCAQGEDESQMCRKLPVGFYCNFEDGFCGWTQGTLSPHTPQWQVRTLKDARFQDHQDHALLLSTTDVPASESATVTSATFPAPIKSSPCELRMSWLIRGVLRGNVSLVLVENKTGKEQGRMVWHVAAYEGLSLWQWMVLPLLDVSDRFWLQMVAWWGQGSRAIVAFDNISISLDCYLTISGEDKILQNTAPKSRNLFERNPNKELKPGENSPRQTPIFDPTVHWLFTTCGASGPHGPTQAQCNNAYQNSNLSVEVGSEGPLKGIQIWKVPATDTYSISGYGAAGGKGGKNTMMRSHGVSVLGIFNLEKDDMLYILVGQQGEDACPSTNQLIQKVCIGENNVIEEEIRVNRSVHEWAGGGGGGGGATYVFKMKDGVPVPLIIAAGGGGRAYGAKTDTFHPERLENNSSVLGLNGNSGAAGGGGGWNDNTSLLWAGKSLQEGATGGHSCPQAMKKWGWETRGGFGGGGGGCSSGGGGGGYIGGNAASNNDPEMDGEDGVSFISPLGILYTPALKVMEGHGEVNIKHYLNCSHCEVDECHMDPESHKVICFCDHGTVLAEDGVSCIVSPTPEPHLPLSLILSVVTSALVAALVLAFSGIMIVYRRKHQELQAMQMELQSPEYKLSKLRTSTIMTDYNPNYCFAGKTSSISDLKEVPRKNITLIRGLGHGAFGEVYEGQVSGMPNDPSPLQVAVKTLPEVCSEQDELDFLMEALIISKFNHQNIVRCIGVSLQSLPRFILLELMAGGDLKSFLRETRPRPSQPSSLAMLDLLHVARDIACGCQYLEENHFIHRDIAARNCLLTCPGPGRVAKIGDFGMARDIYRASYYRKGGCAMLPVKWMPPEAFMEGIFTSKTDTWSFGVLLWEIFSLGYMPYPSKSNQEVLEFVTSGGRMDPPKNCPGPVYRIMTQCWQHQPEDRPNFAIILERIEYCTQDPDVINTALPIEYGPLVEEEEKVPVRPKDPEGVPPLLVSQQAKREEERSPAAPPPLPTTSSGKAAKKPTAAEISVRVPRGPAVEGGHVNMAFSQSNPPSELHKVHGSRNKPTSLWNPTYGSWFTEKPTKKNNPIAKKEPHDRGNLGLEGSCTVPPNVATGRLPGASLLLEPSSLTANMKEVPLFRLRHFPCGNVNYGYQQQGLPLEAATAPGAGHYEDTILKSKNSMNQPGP
Chain of CHK1 (O14757 whole entry): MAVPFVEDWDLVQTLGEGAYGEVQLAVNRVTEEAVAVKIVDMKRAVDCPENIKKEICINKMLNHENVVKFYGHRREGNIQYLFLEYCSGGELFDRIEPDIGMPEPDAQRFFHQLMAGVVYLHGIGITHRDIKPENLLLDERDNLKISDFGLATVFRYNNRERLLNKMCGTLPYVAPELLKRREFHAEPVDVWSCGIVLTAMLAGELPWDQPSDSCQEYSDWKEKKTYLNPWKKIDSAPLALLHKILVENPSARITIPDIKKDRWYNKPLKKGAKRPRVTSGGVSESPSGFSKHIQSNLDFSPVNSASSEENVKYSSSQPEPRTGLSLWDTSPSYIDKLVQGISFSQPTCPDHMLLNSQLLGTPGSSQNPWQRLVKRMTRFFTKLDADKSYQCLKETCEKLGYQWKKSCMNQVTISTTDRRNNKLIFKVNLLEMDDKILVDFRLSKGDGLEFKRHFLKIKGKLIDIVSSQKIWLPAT

As for `Cc1ccc(-c2cc3ccccc3c(N)n2)cc1` [FX-9, 3-(p-Tolyl)isoquinolin-1-amine], the IC50 in [1] (Homo sapiens, read-out: IC50 based on proliferation) is 1460 ± 10 nM; in [2] (Homo sapiens, RS4-11, 72 h, read-out: IC50 based on proliferation), 540 ± 20 nM. In addition, the “Proliferation compared to control cells (=100%)” value in experiment [1] (SEM, 0.5 μM) came to 69.5%; in experiment [2] (RS4;11, 0.5 μM, 72 h) it was 60.0%. Further, the “Apoptosis (total of early apoptotic and late apoptotic and necrotic cells)” value was determined as 75.9% in experiment [3], 84.6% in experiment [4] and 90.4% in experiment [5]. Also, the “cellular morphology (light microscopy)” value in experiment [6] (RS4;11, 1.0 μM) is “increased amount of vacuoles and karyopyknosis”; in [6] (RS4;11, 2.5 μM), “Extensive cytoplasmic vacuolization, karyopyknosis, and karyolysis”. The “pSTAT3 level (western blot)” value in [7] is “reduced”. For the same molecule, the “Kinase activity (% control)” value in experiment [8] is 96 % control; in experiment [9], 112 % control; in [10], 94 % control; in experiment [11], 81 % control; in experiment [12] it was 97 % control; in experiment [13] it was 87 % control. Further, the “Kinase activity (% control)” value in experiment [14] came to 87 % control; in experiment [15] it was 106 % control; in experiment [16], 88 % control; in [17], 92 % control; in experiment [18] it was 99 % control; in experiment [19], 79 % control. Besides, the “Kinase activity (% control)” value is 98 % control in experiment [20] and 100 % control in experiment [21].

The values are drawn from publication PMC6720533 (Biomolecules & Therapeutics, 2019).
